Test results reported in ChEMBL document CHEMBL1150166, “Cytotoxic 3,20-epoxy-ent-kaurane diterpenoids from Isodon eriocalyx var. laxiflora” (J Nat Prod, 2002).
In brackets after ≈: the same amount, converted by molar mass.

Experiments:
K562 = test: Cytotoxicity against human K562 cells after 48 hrs by MTT assay; type: functional, cell-based; settings: K562, 48 h
Summary of the method: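 Log-phase K562 cells (5 × 10⁴ cells/mL) were exposed in quadruplicate to 10⁻⁴ to 10⁻⁸ g/L drug for 48 h at 37 °C under 5% CO₂. MTT (5 mg/mL) was then added for 4 h, and formazan was dissolved in 10% SDS/5% isobutanol/HCl for 12 h at room temperature. OD was read at 570 and 630 nm. Controls were saline or DMSO, with cisplatin as the positive control.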

T-24 = test: Cytotoxicity against human T24 cells after 72 hrs by SRB assay; settings: T-24, 72 h
A549 = test: Cytotoxicity against human A549 cells after 72 hrs by SRB assay; settings: A549, 72 h

Structure (SMILES)	IC50 (K562)	IC50 (T-24)	IC50 (A549)
C=C1[C@@H](OC(C)=O)[C@]23C[C@@]1(O)CC[C@H]2[C@]12CO[C@H](CC1=O)C(C)(C)[C@H]2[C@H](O)C3=O [LAXIFLORIN M]	219 µg/mL (≈ 541 µM)		
C=C1[C@@H]2CC[C@@H]3[C@](C2)(C(=O)[C@@H](O)[C@@H]2C(C)(C)[C@H]4CC(=O)[C@@]32CO4)[C@@H]1O [LAXILORIN L]	1.13 µg/mL (≈ 3.25 µM)	5.16 µg/mL (≈ 14.9 µM)	24.7 µg/mL (≈ 71.2 µM)
CC1(C)[C@H]2[C@H](O)C(=O)[C@@]34C[C@@H](CC[C@H]3[C@@]23CO[C@@H]1CC3=O)[C@@H](CO)C4=O [LAXIFLORIN K]	11.9 µg/mL (≈ 32.8 µM)	1750 µg/mL (≈ 4840 µM)	
C=C1C(=O)[C@]23C[C@H]1CC[C@H]2[C@]12CO[C@H](CC1=O)C(C)(C)[C@H]2[C@H](O)C3=O [LAXIFLORIN J]	0.473 µg/mL (≈ 1.37 µM)	0.314 µg/mL (≈ 0.912 µM)	49.1 µg/mL (≈ 142 µM)
C=C1C(=O)[C@]23C[C@H]1CC[C@H]2[C@]12CO[C@H](CC1=O)C(C)(C)C2=C(O)C3=O [MAOECRYSTAL P]	0.132 µg/mL (≈ 0.386 µM)	0.0512 µg/mL (≈ 0.15 µM)	69.5 µg/mL (≈ 203 µM)
